The IC50 is the concentration at which inhibition is half-maximal. A higher IC50 goes with weaker potency.

Tested on in the first experiment: not listed separately
Kind of experiment: Antiproliferative activity against human ES2 cells after 48 hrs by MTT assay. The class given is functional, cell-based. The settings on record: ES-2, 48 h. A digest of the protocol: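 ES-2 human cells seeded at 5000 per well, adhered 10 h, then exposed to 2500, 500, 100, 20 and 4 µg/mL compound for 48 h. MTT 0.5% solution added, 4 h further incubation, formazan dissolved in DMSO, absorbance at 570 nm. Three independent experiments, mean with SE.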
For orientation: Tetrazolium assays rely on reduction of a dye to a coloured formazan, in cell work by metabolically active cells.
`O=C(N[C@@H](CCCCNC(=O)OCc1ccccc1)C(=O)NO)N[C@@H](Cc1ccccc1)C(=O)NO` returned an IC50 of 395 µM. Same read-out and setting: the figure for `CSCC[C@H](NC(=O)N[C@@H](CCCCNC(=O)OCc1ccccc1)C(=O)NO)C(=O)NO` is 356 µM; for `C[C@H](NC(=O)N[C@@H](CCCCNC(=O)OCc1ccccc1)C(=O)NO)C(=O)NO` it is 415 µM. Still for that read-out and setting: the figure for `CC(C)C[C@H](NC(=O)N[C@@H](CCCCNC(=O)OCc1ccccc1)C(=O)NO)C(=O)NO` is 291 µM.

`CC(C)C[C@H](NC(=O)[C@@H](O)[C@H](N)Cc1ccccc1)C(=O)O` [UBENIMEX] had an IC50 of 332 µM.

The target of a further experiment is T1, Aminopeptidase N (Sus scrofa, UniProt P15145).
T1 sequence (P15145 whole entry): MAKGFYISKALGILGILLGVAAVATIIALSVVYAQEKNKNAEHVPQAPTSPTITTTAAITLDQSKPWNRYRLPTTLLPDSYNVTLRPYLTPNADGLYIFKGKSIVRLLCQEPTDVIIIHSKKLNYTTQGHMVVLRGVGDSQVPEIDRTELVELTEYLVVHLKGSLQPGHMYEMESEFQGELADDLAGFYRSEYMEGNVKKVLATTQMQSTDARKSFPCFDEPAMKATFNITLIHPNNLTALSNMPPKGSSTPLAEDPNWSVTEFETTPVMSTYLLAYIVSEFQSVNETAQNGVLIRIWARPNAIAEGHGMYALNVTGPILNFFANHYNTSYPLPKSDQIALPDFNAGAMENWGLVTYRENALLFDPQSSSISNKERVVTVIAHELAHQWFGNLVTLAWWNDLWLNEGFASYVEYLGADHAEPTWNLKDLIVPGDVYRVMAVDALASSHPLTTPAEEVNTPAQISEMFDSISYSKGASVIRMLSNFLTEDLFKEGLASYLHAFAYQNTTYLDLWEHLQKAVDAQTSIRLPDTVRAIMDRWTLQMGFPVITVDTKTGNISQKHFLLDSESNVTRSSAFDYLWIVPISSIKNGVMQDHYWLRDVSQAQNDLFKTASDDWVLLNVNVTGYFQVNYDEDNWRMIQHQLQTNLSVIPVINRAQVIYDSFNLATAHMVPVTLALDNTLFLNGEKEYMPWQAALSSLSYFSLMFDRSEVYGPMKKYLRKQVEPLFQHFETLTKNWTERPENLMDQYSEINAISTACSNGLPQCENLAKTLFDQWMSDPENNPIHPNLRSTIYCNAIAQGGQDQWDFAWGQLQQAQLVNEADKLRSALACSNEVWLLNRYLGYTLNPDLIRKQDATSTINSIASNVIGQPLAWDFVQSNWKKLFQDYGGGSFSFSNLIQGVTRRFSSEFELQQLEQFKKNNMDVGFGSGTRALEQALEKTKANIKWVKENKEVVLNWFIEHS
Kind of experiment: Inhibition of porcine kidney microsomal APN after 10 mins at room temperature by spectrophotometry.
Conditions: not given
A digest of the protocol: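 Porcine kidney microsomal aminopeptidase (lyophilized, 15–25 units/mg protein), 6 µg/mL final, preincubated with inhibitor 10 min at room temperature. Substrate L-Leu-p-nitroanilide, 50 mM PBS pH 7.2, 37 °C. Inhibitor solutions in assay buffer adjusted to pH 7.5. IC50 as mean ± SD of three independent assays.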
With `CC[C@@H](C)[C@H](NC(=O)N[C@@H](CCCCNC(=O)OCc1ccccc1)C(=O)NO)C(=O)NO`, the 50% inhibitory concentration (IC50) is above 50 µM. Still for that read-out and setting: under `O=C(N[C@@H](CCCCNC(=O)OCc1ccccc1)C(=O)NO)N[C@@H](Cc1ccccc1)C(=O)NO` stands 14.5 µM; under `CSCC[C@H](NC(=O)N[C@@H](CCCCNC(=O)OCc1ccccc1)C(=O)NO)C(=O)NO`, 14.4 µM; under `COC(=O)[C@H](CCCCNC(=O)OCc1ccccc1)NC(=O)N[C@H](C(=O)OC)C(C)C`, above 50 µM. The same measure, in the same setting: the figure for `COC(=O)[C@H](CCCCNC(=O)OCc1ccccc1)NC(=O)N[C@@H](CC(C)C)C(=O)OC` is above 50 µM. Still for that read-out and setting: the figure for `CC[C@@H](C)[C@H](NC(=O)N[C@@H](CCCCNC(=O)OCc1ccccc1)C(=O)OC)C(=O)OC` is above 50 µM. The compound `COC(=O)[C@H](CCCCNC(=O)OCc1ccccc1)NC(=O)N[C@@H](Cc1ccccc1)C(=O)OC` registered an IC50 above 50 µM.

Compound `COC(=O)[C@H](CCCCNC(=O)OCc1ccccc1)NC(=O)N[C@@H](CCSC)C(=O)OC` registered an IC50 above 50 µM.

In the case of `O=C(O)CNC(=O)N[C@@H](CCCCNC(=O)OCc1ccccc1)C(=O)O`, the half-inhibitory concentration (IC50) is above 50 µM. The same measure, in the same setting: under `C[C@H](NC(=O)N[C@@H](CCCCNC(=O)OCc1ccccc1)C(=O)O)C(=O)O` stands above 50 µM; under `CC(C)[C@H](NC(=O)N[C@@H](CCCCNC(=O)OCc1ccccc1)C(=O)O)C(=O)O`, above 50 µM; under `CC(C)C[C@H](NC(=O)N[C@@H](CCCCNC(=O)OCc1ccccc1)C(=O)O)C(=O)O`, above 50 µM. The same measure, in the same setting: under `CC[C@@H](C)[C@H](NC(=O)N[C@@H](CCCCNC(=O)OCc1ccccc1)C(=O)O)C(=O)O` stands above 50 µM; under `O=C(N[C@@H](CCCCNC(=O)OCc1ccccc1)C(=O)O)N[C@@H](Cc1ccccc1)C(=O)O`, above 50 µM; under `CSCC[C@H](NC(=O)N[C@@H](CCCCNC(=O)OCc1ccccc1)C(=O)O)C(=O)O`, above 50 µM. Same read-out and setting: the figure for `O=C(CNC(=O)N[C@@H](CCCCNC(=O)OCc1ccccc1)C(=O)NO)NO` is 20.4 µM. For the compound `C[C@H](NC(=O)N[C@@H](CCCCNC(=O)OCc1ccccc1)C(=O)NO)C(=O)NO`, the concentration for half-maximal inhibition (IC50) was 19.9 µM. Same read-out and setting: under `CC(C)C[C@H](NC(=O)N[C@@H](CCCCNC(=O)OCc1ccccc1)C(=O)NO)C(=O)NO` stands 4.51 µM; under `COC(=O)[C@H](CCCCNC(=O)OCc1ccccc1)NC(=O)NCc1ccccc1`, above 50 µM. The same measure, in the same setting: the figure for `COC(=O)[C@H](CCCCNC(=O)OCc1ccccc1)NC(=O)NCCc1ccccc1` is above 50 µM; for `COC(=O)[C@H](CCCCNC(=O)OCc1ccccc1)NC(=O)NC(C)(C)C` it is above 50 µM. In the case of `O=C(NCc1ccccc1)N[C@@H](CCCCNC(=O)OCc1ccccc1)C(=O)NO`, the IC50 stood at 16.4 µM. Still for that read-out and setting: under `O=C(NCCc1ccccc1)N[C@@H](CCCCNC(=O)OCc1ccccc1)C(=O)NO` stands above 50 µM; under `CC(C)(C)NC(=O)N[C@@H](CCCCNC(=O)OCc1ccccc1)C(=O)NO`, above 50 µM; under `COC(=O)CNC(=O)N[C@@H](CCCCNC(=O)OCc1ccccc1)C(=O)OC`, above 50 µM. Still for that read-out and setting: the figure for `COC(=O)[C@H](C)NC(=O)N[C@@H](CCCCNC(=O)OCc1ccccc1)C(=O)OC` is above 50 µM.

Source of the values: ChEMBL document CHEMBL1641492, “Design, synthesis and biological evaluation of novel L-lysine ureido derivatives as aminopeptidase N inhibitors” (Bioorg Med Chem, 2011).
